Screens (PubChem BioAssay)
Pf gamet viab = late stage P. falciparum gametocyte viability inhibitors, primary screen, ATP luminescence, HTS; P. falciparum stage V gametocytes, 24 h; inhibition, % at 10.9 µM; 150,000 tested, 0.065% active;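 active = inhibition above the mean plus 3 SD of compounds within the control limits, set per campaign, cut at about 38% in these data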;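 also: 0% = DMSO wells and 100% = medium only without gametocytes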
Hsp70 activator = Hsp70 transcriptional activators, primary screen, cell-based, HeLa, Hsp70 promoter luciferase, luminescence, 10 µM; AID 1203, 2008; HeLa Hsp70 promoter luciferase reporter; scaled: vehicle 0, proteasome-inhibitor control 100%; 200,000 tested, 0.04% active; activation, % at 10 µM;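 active = activation above the mean across all tested compounds plus 3 SD, cutoff set per campaign, cut at about 5.5% in these data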;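 also: 100% = MG132 at 30 µM as the positive control and 0% = DMSO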
MDM2 E3 inh = MDM2-luciferase reporter signal enhancers, primary screen, MDM2 E3 ligase inhibitor project, cell-based, luminescence, 1536-well. 210,000 tested, 0.11% active. signal enhancement, % at 5 µM. AID 1230, 2008. cell-based MDM2 ubiquitination luciferase reporter, 2 h; 0 = plate control, 100 = twice control, blank-subtracted;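 active = signal enhancement of 30% or more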;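 also: luminescence tracks abundance of the self-degrading MDM2-luciferase fusion protein; higher signal means inhibition of MDM2 E3 ligase activity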
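Material: Stable MDM2–luciferase fusion reporter cells | Amount: 2000 cells seeded into each well | Dosing: One concentration, 5 µM, with 0.2% DMSO | Incubation: 4 h cell settling then 2 h compound exposure, 37 °C | Measured by: Luciferase luminescence | Read-out basis: % enhancement relative to plate controls after blank subtraction | Benchmarks: Control and blank well means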
Wee1 stabilizer = Wee1 degradation inhibitors, primary screen, cell-based, HeLa, Wee1K328M-luciferase, luminescence; Wee1-like protein kinase (Homo sapiens), P30291; HeLa Luc-Wee1K328M stability; 100% = proteasome inhibitor MG132 effect; reporter increase, % at 5 µM; 220,000 tested, 1.2% active; AID 1321, 2008;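 active = activation above the mean of all tested compounds plus 3 SD, set per screening run, cut at about 8.8% in these data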;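 also: cells exposed to compound for 20 h before luminescence read; 0% = DMSO alone and 100% = MG132 at 30 µM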
Target sequence (P30291 whole entry K328M): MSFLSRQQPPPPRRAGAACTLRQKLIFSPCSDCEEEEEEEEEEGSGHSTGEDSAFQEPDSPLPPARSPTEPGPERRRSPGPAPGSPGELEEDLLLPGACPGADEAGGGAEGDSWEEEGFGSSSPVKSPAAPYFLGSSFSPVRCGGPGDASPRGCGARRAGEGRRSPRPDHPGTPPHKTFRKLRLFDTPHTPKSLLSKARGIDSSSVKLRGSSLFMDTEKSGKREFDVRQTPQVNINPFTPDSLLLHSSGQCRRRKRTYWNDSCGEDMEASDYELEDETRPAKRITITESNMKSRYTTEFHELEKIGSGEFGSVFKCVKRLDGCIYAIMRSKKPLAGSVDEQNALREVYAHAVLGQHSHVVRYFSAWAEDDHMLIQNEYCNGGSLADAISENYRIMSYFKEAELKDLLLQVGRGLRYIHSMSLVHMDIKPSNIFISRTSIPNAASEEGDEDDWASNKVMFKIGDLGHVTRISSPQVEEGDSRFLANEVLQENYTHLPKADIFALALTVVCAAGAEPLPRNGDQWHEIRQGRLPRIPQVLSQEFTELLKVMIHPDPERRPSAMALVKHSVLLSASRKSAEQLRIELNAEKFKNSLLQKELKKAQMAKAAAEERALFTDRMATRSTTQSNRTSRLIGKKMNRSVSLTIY
* marks the source's active call; other numbers are inactive results; . = no result given. Shown are actives, neighbours in structure and some others; about 1.3% of the full set was active somewhere.

SMILES	Pf gamet viab	Hsp70 activator	MDM2 E3 inh	Wee1 stabilizer
O=C(NCc1ccccc1)c1onc(CS(=O)(=O)c2ccc(Cl)cc2)c1C(=O)NCc1ccccc1	0	.	.	.
Cc1ccc(C=C2C(Cl)=C(Cl)C(Cl)=C2Cl)cc1	.	.	49*	1
CCOC(=O)c1c(-c2ccccc2)oc2ccc(OC(C)C(=O)O)cc12 (centres undefined)	6	.	-8	-1
COC(=O)c1sccc1NC(=O)C1C2C=CC(C2)C1C(=O)O (centres undefined)	.	0	-1	0
Cc1nc2c(-c3ccccc3)c(C)nn2c(SCC(N)=O)c1Cc1ccccc1	-18	.	-72	-1
CCOc1c(N2CC(C)OC(C)C2)c(=O)c1=O (centres undefined)	10	.	-2	9.4*
Fc1ccc(Cn2ccc(-c3cnc(-c4ccccc4)s3)n2)cc1	0	0	-16	2
Cc1ccc(S(=O)(=O)N2CCN(C(=O)CC(C)(C)C)CC2)cc1	4	0	-3	9.8*
Clc1ccccc1-c1nnc(-c2cccs2)o1	9	0	-23	10*
O=C1N/C(=C/c2ccc(N3CCOCC3)o2)C(=O)N1c1ccccc1	10	1	47*	4
C#CCOCCOCCOCCNc1nc(N2CCN(C(=O)[C@H]([C@@H](C)CC)n3cc(CCCN=C(N)N)nn3)CC2)nc(N2CCN(C(=O)[C@H]([C@@H](C)CC)n3cc(CCC(=O)O)nn3)CC2)n1	-33	.	.	.
Cc1ccc2oc(=O)c3cc(C(=O)NCCN4CCN(C)CC4)sc3c2c1	.	0	-10	10*
CCOc1ccc(C(=O)N(CN2CCCC2=O)c2ccc(C)cc2)cc1	-1	0	.	1
CCOc1ccc(OCc2ccc(C(=O)N/N=C(\C)c3ccccn3)cc2)cc1	5	1	23	9.6*
CCOC(=O)c1ccccc1NC(=S)N1CCC(C)CC1	.	0	-9	-2
COc1cc(/C=C/C(=O)O)cc(S(=O)(=O)Nc2ccc3c(c2)OCO3)c1OC	.	0	-13	-1
O=C(Cc1csc(-c2ccccc2)n1)NCc1ccc(F)cc1	4	0	-10	-3
Cn1c(=O)c2c(ncn2Cc2ccccc2)n(C)c1=O	.	0	3	-1
C=CCNC(=S)Nc1ccc(C)cc1[N+](=O)[O-]	15	1	-5	9.1*
O=C(CN1CCCc2ccccc21)NC(=O)NC1CCCCC1	.	0	-24	9.2*
Cc1cc(C)nc(S/C=C/C(=O)c2ccccc2F)n1	2	.	39*	0
COc1ccc(CNc2ccc(C(=O)O)cc2)cc1	13	0	10	0
Cc1[nH]c2ccccc2c1/C=N/NC(=O)C1CC1(c1ccccc1)c1ccccc1 (centres undefined)	8	0	-4	-1
Cc1ccccc1-c1cc(C(=O)NCc2ccco2)n(CC2CC(c3cccnc3)=NO2)n1 (centres undefined)	-14	.	.	.
CCOc1ccc(N(C(C)C(=O)N2CCOCC2)S(C)(=O)=O)cc1 (centres undefined)	-37	.	.	.
SMILES	Pf gamet viab	Hsp70 activator	MDM2 E3 inh	Wee1 stabilizer
O=C(Nc1ccc(F)cc1)/C(=C1/CCCCCN1)[N+](=O)[O-]	0	.	2	1
O=C1OCC2=C1C(c1ccc(F)cc1)CC(=O)N2c1ccccc1 (centres undefined)	.	0	23	8.9*
O=C(Nc1ccccc1N1CCN(C(=O)c2ccccc2)CC1)c1cccc(Cl)c1	5	.	.	9.2*
NC(=O)c1c(NC(=O)C2CCCO2)sc2c1CCCC2 (centres undefined)	14	0	34*	-1
CCOc1ccccc1N1CCN(C(=O)c2ccc3[nH]c4c(c3c2)CCCC4)CC1	44*	0	5	3
CCOc1ccc(C(=O)N(CN2CCCC2=O)c2ccccc2)cc1	4	0	-4	13*
Cc1ccc2nc(C(C)O)[nH]c2c1 (centres undefined)	-8	0	4	9.5*
CCNC(=S)Nc1cc(Cl)ccc1Oc1ccccc1	.	0	0	-1
COc1ccc(C(=O)OCC(=O)NC(=O)NC(C)C)cc1OC	15	0	-6	0
O=C(O)c1ccc(N=NN2CCCCCC2)cc1	1	0	-12	9
